Assay results reported in ChEMBL document CHEMBL4354813, “Design, Synthesis, and Pharmacological Evaluation of Potent Positive Allosteric Modulators of the Glucagon-like Peptide-1 Receptor (GLP-1R)” (J Med Chem, 2020).
Activity calls are given as the source filed them. The calls are words filed in the database; no cut-off is given here.

Columns and labels:
Mus musculus = assay: Suppression of blood glucose concentration in 4.5 mg/kg, ip GLP1(9-36)NH2-treated GLP-1R (-/-) C57Bl/6J mouse model at 30 mg/kg, po dosed 1 hrs before test and treated with 60 mg/kg, po OATP/MRP2 inhibitor rifampicin 2.5 hrs prior to oral glucose-tolerance test; format: functional, organism-based
Procedure, shortened: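 GLP-1R-/- male mice aged 10 weeks, n=6, fasted overnight. Rifampicin 60 mg/kg p.o. 2.5 h before the oGTT, compound p.o. 1 h before, with or without GLP1(9-36)NH2 i.p. 15 min before. Glucose 2 g/kg orally. Tail-vein blood glucose by glucometer at 0, 15, 30, 60 and 90 min.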

[1] = biological target: Glucagon-like peptide 1 receptor (Homo sapiens, UniProt P43220); assay: Positive allosteric modulator activity at human GLP-1R expressed in PSC-HEK293 cells assessed as potentiation of cAMP accumulation incubated for 30 mins by HTRF cAMP assay
Sequence of Glucagon-like peptide 1 receptor (P43220 whole entry): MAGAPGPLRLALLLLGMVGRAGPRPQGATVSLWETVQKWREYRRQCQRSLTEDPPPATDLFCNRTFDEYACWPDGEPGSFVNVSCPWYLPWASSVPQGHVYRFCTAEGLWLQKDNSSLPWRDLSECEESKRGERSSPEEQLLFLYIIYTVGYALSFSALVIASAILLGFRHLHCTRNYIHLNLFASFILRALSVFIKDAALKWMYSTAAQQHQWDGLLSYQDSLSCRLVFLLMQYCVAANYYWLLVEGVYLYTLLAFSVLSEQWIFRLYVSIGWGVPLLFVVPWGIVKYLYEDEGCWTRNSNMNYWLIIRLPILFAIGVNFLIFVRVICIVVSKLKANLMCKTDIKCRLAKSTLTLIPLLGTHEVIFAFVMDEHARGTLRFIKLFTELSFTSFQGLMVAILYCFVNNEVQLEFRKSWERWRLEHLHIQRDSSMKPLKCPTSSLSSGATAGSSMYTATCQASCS

[2] = Clearance in mouse hepatocytes assessed per million cells by LC-MS/MS analysis; format: ADME, cell-based, Hepatocyte
Procedure, shortened: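 Intrinsic clearance in primary human hepatocytes ([…] as printed) or mouse hepatocytes, compound 0.5–5 µM; quinidine or ketoconazole added to define CYP2D6/CYP3A4 contribution; LC-MS/MS analysis.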

[3] = biological target: T1, Solute carrier organic anion transporter family member 1B1 (Homo sapiens, UniProt Q9Y6L6); assay: Substrate activity at human OATP1B1 expressed in HEK293 cells assessed as increase in compound uptake at 1 uM LC-MS/MS analysis; format: ADME, cell-based; details: hek293, 1 µM, TDE = time-dependent effect
T1 sequence (Q9Y6L6 whole entry): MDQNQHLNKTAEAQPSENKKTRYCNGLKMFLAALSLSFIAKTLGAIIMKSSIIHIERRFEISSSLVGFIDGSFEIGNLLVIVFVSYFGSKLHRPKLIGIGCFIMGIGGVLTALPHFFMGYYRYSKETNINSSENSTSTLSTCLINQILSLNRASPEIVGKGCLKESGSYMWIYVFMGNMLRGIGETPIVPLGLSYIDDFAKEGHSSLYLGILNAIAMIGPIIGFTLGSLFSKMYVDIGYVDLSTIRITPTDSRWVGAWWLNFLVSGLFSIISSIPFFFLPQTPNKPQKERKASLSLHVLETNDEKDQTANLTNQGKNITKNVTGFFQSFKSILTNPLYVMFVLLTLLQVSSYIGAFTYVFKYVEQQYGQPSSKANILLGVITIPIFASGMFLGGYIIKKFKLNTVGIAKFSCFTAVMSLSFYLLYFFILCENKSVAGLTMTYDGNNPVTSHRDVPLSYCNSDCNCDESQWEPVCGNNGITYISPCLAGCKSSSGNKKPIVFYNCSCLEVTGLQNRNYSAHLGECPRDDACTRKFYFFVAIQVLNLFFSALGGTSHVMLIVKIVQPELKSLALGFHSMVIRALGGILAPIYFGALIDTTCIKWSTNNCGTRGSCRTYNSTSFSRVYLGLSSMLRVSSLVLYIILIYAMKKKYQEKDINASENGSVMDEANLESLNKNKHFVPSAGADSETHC
Procedure, shortened: (§1)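 HEK-TR cells overexpressing hOATP1B1 or hOATP1B3, run in parallel with control HEK-TR cells, seeded at 1 x 10⁵ cells/well one day before. Time-dependent uptake of 1 μM compound in HBSS at 37 °C, quadruplicates. Uptake stopped with ice-cold buffer, cells washed, lysed and quantified by LC-MS/MS. Uptake ratio calculated against the control cells.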

[4] = biological target: T2, Gastric inhibitory polypeptide receptor (Homo sapiens) (UniProt P48546); assay: Activity at human GIPR expressed in PSC-HEK293 cells incubated for 30 mins by HTRF cAMP assay; format: functional, cell-based
T2 sequence (whole entry): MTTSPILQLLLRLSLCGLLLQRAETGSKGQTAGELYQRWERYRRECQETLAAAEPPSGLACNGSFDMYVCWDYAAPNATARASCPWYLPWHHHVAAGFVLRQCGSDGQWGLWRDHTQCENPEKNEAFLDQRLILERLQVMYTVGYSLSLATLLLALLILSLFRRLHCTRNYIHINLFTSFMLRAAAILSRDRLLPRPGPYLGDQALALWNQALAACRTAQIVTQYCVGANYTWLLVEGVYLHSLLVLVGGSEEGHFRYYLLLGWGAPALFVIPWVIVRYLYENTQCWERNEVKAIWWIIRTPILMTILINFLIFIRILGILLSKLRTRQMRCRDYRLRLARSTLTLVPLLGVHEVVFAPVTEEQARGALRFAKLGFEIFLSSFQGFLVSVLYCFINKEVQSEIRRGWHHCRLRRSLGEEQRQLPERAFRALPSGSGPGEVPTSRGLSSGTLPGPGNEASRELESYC

[5] = biological target: T3, Solute carrier organic anion transporter family member 1B3 (Homo sapiens, UniProt Q9NPD5); assay: Substrate activity at human OATP1B3 expressed in HEK293 cells assessed as increase in compound uptake at 1 uM LC-MS/MS analysis; format: ADME, cell-based; details: hek293, 1 µM, TDE = time-dependent effect; procedure, shortened: as §1
T3 sequence (Q9NPD5 whole entry): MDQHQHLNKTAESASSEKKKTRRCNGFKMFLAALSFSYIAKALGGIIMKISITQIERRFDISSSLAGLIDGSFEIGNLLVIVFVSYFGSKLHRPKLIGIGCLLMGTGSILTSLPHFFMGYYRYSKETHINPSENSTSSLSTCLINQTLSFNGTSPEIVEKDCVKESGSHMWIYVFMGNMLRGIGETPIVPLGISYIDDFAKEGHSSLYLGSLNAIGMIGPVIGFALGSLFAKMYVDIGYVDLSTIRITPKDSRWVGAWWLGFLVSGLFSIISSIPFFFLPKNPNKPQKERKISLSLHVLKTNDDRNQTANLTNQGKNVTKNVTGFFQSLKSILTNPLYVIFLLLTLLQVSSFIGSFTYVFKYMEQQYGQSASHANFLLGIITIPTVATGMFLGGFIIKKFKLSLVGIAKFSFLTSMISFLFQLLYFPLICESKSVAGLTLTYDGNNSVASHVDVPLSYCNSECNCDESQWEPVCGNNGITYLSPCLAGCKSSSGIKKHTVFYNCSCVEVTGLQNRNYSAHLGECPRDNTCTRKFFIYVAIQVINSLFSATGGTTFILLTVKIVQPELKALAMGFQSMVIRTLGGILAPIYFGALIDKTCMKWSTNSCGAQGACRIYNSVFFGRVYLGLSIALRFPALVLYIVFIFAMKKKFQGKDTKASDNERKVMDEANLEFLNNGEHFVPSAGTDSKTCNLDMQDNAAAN

Rattus norvegicus = species on record: Rattus norvegicus; assay: Improvement in GLP1(9-36)NH2-mediated glucose-stimulated insulin secretion in dispersed rat pancreatic islets at <10 uM incubated for 2 hrs by ELISA; format: functional
Procedure, shortened: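 Dispersed rat islets pre-incubated 1 h in Krebs-Ringer (5.6 mM glucose), then 2 h at 37 °C at 15 mM glucose with GLP1(9-36)NH2 1, 10 or 100 nM ± compound 1 µM, DMSO vehicle. Supernatant insulin measured by HTRF-based ELISA, expressed as % of total insulin and n-fold vs respective control; N≥9 per condition.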

Activity [1]	CLH [2] [mL/h/10^6 cells]	Activity [3]	Activity [4]	Activity [5]	Structure (SMILES)	Activity (Mus musculus)	Activity (Rattus norvegicus)
inactive	0.145	Tde	inactive	Tde	CC(C)(C)OC(=O)n1c2c(c3ccccc31)C[C@H]1C(=O)N3C[C@@H](CC(=O)O)C[C@H]3[C@@H]2N1C(=O)CC1CCC(F)(F)CC1	inactive	
inactive			inactive		CC(O)CCN1C[C@H]2c3c(c4ccccc4n3C(=O)OC(C)(C)C)C[C@@H](C1=O)N2C(=O)CC1CCC(F)(F)CC1 (some centres undefined)		Active
